In one series the test system is Vero. The series can be described thus: Cytotoxicity against african green monkey Vero cells. It counts as cell-based. The note with it: Chlorocebus sabaeus.
The test system of series [1] is Trypanosoma brucei brucei. The series can be described thus: Antitrypanosomal activity against Trypanosoma brucei brucei MITat 1.2 variant 221. Type of series: functional, organism-based. The method, boiled down:
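Bloodstream-form parasites (MITat 1.2, variant 221) grown axenically in HMI-9 medium, run by a previously reported protocol. Pentamidine and suramin included as standards. IC50 taken as the mean of three tests done on different days.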

For series [2], the system named is Leishmania donovani. The series can be described thus: Antileishmanial activity against Leishmania donovani promastigotes at 100 uM. It counts as functional.
For series [3], the system named is Leishmania donovani. The series can be described thus: Antileishmanial activity against Leishmania donovani promastigotes in RAW cells assessed as reduction in infection. It counts as functional. Set-up: scale not given: the % may be the effect or the level left. The procedure, abridged: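 RAW 264.7 macrophages (1 × 10^6) plated 2 h, infected 6 h with stationary-phase luciferase-transfected L. donovani promastigotes at 20:1 parasite:macrophage; free parasites washed off with PBS; compound-treated; survival by luciferase luminescence 24 h later; triplicate; % reduction in infection versus untreated wells.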

Series [4] has as its system Leishmania donovani. The series can be described thus: Antileishmanial activity against Leishmania donovani promastigotes at 1 uM. It counts as functional.
Series [5] relates to Leishmania donovani. The series can be described thus: Antileishmanial activity against Leishmania donovani axenic amastigotes. It counts as functional, organism-based. The procedure, abridged: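 L. donovani amastigote-like parasites (WHO MHOM/SD/62/1S-CL2D), axenic; 3-day growth inhibition assay read with tetrazolium dye-based CellTiter reagent; IC50 determined.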
Series [6] concerns Leishmania donovani. The series can be described thus: Antileishmanial activity against Leishmania donovani promastigotes at 10 uM. It counts as functional.
The next series deals with RAW. The series can be described thus: Cytotoxicity against mouse RAW cells. Type of series: cell-based. The procedure, abridged:
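RAW 264.7 murine macrophages in DMEM with 10% heat-inactivated FBS, antibiotics, 2 mM L-glutamine at 37 °C, 5% CO2; 1 × 10^5 cells treated or untreated with compounds for 48 h; viability read with alamarBlue.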

pIC50: −log10 of the molar value.

The results in this text go back to ChEMBL document CHEMBL1141301, “Trypanocidal and antileishmanial dihydrochelerythrine derivatives from Garcinia lucida” (J Nat Prod, 2007).

What is called pIC50 is the IC50 on a negative log10 scale, so that one unit is a factor of ten. In general, inhibition refers to how much of the control response was suppressed. As to `COc1ccc2c(c1OC)[C@H](CC(C)=O)N(C)c1c-2ccc2cc3c(cc12)OCO3`, the pIC50 in the series on Vero is 4.82; in series [1] it was 5.41; in the series with Leishmania donovani [5], 5.18. In the series on Leishmania donovani [2], the inhibition at 100 µM amounted to 100%. Besides, the Activity in the series with Leishmania donovani [3] came to 57.4%. For the same compound, the inhibition at 1 µM in the series on Leishmania donovani [4] is 23%. Moreover, at 10 µM the inhibition with Leishmania donovani [6] was 87%.

`COc1ccc2c(c1OC)CN(C)c1c-2ccc2cc3c(cc12)OCO3` [DIHYDROCHELERYTHRINE]: the figures for the pIC50 (in the series on Vero; in series [1]; in the series with Leishmania donovani [5]) were 4.45, 6.10 and 5.70, respectively. For the same compound, in the series with Leishmania donovani [2], 100 µM produced 100% inhibition. The Activity in the series on Leishmania donovani [3] was determined as 70.9%. Moreover, the inhibition at 1 µM with Leishmania donovani [4] was 36%. Testing at 10 µM in the series with Leishmania donovani [6] gave an inhibition of 89%.

As to `CC(C)CNC(=O)/C=C/c1ccc2c(c1)OCO2` [FOGARAMIDE], in the series on RAW, the Activity entry is reported as “Non-toxic”.

Take `COc1ccc2c(c1OC)[C@H](CC(C)=O)N(C)c1c-2ccc2cc(O)c(O)cc12` [LUCIDAMINE A]: the pIC50 with Vero was 4.94; in series [1], 4.85; in the series with Leishmania donovani [5], 4.97. The inhibition at 100 µM in the series with Leishmania donovani [2] amounted to 100%. The inhibition at 1 µM in the series with Leishmania donovani [4] was determined as 23%. The Activity entry in the series with RAW is listed as “Toxic”. Besides, the inhibition at 10 µM in the series with Leishmania donovani [6] was determined as 76%.

Take `C=CC(C)(C)c1c(O)c(O)c(C(C)(C)C=C)c2c3c(ccc12)-c1ccc(OC)c(OC)c1[C@H](CC(C)=O)N3C` [LUCIDAMINE B]: the figures for the pIC50 (in the series with Vero; in series [1]; in the series on Leishmania donovani [5]) were 4.76, 5.39 and 5.17, respectively. For the same compound, the inhibition at 100 µM with Leishmania donovani [2] was 64%. This compound displayed an inhibition at 1 µM with Leishmania donovani [4] of 14%. Further, in the series on RAW, the Activity result is reported as “Toxic”. Also, 10 µM produced 48% inhibition in the series with Leishmania donovani [6].

Consider `N=C(N)c1ccc(OCCCCCOc2ccc(C(=N)N)cc2)cc1` [PENTAMIDINE], for which the pIC50 in the series on Vero is 4.86; in series [1], 8.60; in the series with Leishmania donovani [5] it was 5.89.

Consider `c1cc2c(cc1[C@H]1OC[C@H]3[C@@H]1CO[C@@H]3c1ccc3c(c1)OCO3)OCO2` [SESAMIN], for which the Activity result in the series on RAW is “Non-toxic”.

The compound `Cc1ccc(C(=O)Nc2ccc(S(=O)(=O)O)c3cc(S(=O)(=O)O)cc(S(=O)(=O)O)c23)cc1NC(=O)c1cccc(NC(=O)Nc2cccc(C(=O)Nc3cc(C(=O)Nc4ccc(S(=O)(=O)O)c5cc(S(=O)(=O)O)cc(S(=O)(=O)O)c45)ccc3C)c2)c1` [SURAMIN] had a pIC50 in series [1] of 6.70.
